Laboratory results reported in ChEMBL document CHEMBL2401668, “Evaluation of thiazole containing biaryl analogs as diacylglycerol acyltransferase 1 (DGAT1) inhibitors” (Eur J Med Chem, 2013).
Converted amounts (≈) assume the structure as drawn.

Experiments:
[1] = Tmax in Swiss mouse at 10 mg/kg, po by ESI-LC/MS/MS method; assay type: ADME, organism-based; design: dose 10 mg/kg, route oral; details: in vivo
Method in brief: (§1)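 Oral dose of 10 mg/kg, given as a 1 mg/ml suspension in 0.5% CMC with Tween 80 to weighed Swiss mice (n = 4). Blood was drawn at 0.08–24 h, and plasma was kept on ice, centrifuged at 4 °C and stored at −80 °C. Levels were measured by ESI-LC/MS/MS. Parameters came from non-compartmental analysis: Cmax and Tmax read from the profile, AUC0–t by linear trapezoidal rule, AUCinf extrapolated, and T1/2 = 0.693/λz.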

[2] = Half life in Swiss mouse at 10 mg/kg, po by ESI-LC/MS/MS method; assay type: ADME, organism-based; design: dose 10 mg/kg, route oral; details: in vivo; method in brief: as §1
[3] = AUC (infinity) in Swiss mouse at 10 mg/kg, po by ESI-LC/MS/MS method; assay type: ADME, organism-based; design: time infinity, dose 10 mg/kg, route oral; details: plasma; method in brief: as §1
Mus musculus = assay: Antihyperlipidemic activity in Swiss mouse assessed as reduction in plasma triglyceride level at 3 mg/kg, po after 1 to 4 hrs by acute fat tolerance test relative to control; assay type: functional; design: scale not given: the % may be the effect or the level left
Method in brief: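 Fasted Swiss mice (4–5 weeks, 25–30 g) were given 3 mg/kg by oral gavage as a suspension in 0.5% CMC with Tween 80, or vehicle (0.5% CMC). An olive oil bolus (10 ml/kg) followed 1 h later. Plasma was taken at 1, 2, 3 and 4 h and triglycerides were measured with a kit. The triglyceride AUC0–4 h was expressed as percent reduction, with the vehicle group taken as 100%.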

[4] = Cmax in Swiss mouse at 10 mg/kg, po by ESI-LC/MS/MS method; assay type: ADME, organism-based; design: dose 10 mg/kg, route oral; details: in vivo; method in brief: as §1
[5] = AUC (0 to t) in Swiss mouse at 10 mg/kg, po by ESI-LC/MS/MS method; assay type: ADME, organism-based; design: dose 10 mg/kg, route oral; details: plasma; method in brief: as §1
[6] = Solubility of the compound at pH 7.4; assay type: physicochemical; details: buffer

| Structure (SMILES) | Tmax [1] [min] | half-life [2] [min] | AUC(0-inf) [3] [ng·h/mL] | Activity (Mus musculus) [%] | Cmax [4] [µM] | AUC(0-t) [5] [ng·h/mL] | solubility [6] [µg/mL] |
| --- | --- | --- | --- | --- | --- | --- | --- |
| CC(C)[C@H](NC(=O)c1ncc(-c2ccc(NC(=O)Nc3ccccc3Cl)cc2)s1)C(=O)O | 9.6 | 29.4 | 672 | 82 | 1.9 | 623 |  |
| CC(C)[C@H](NC(=O)c1ccc(-c2ccc(Nc3nc4ccc(F)cc4s3)cc2)cc1)C(=O)O | 15 | 37.2 | 5350 | 90 | 5.3 | 5340 | 10 (≈ 21.6 µM) |
| CC(C)[C@H](NC(=O)c1ncc(-c2ccc(NC(=O)c3ccc(C(C)(C)C)cc3)cc2)s1)C(=O)O | 10.2 | 49.8 | 7070 | 87 | 11.3 | 7060 |  |
